Key:
[1] = test system: Rattus norvegicus; experiment: Effect on heart weight in rat at 50 mg/kg/day administered for 16 days measured 24 hrs after last drug dosage relative to total body weight (reference value: 0.37 +/- 0.04%); type: ADME, organism-based; conditions: in vivo
[2] = test system: Rattus norvegicus; experiment: Effect on spleen weight in rat at 10 mg/kg/day administered for 16 days measured 24 hrs after last drug dosage relative to total body weight (reference value: 0.55 +/- 0.12%); type: ADME, organism-based; conditions: in vivo
[3] = test system: Rattus norvegicus; experiment: Effect on food intake in rat at 5 mg/kg/day measured during first week (reference value: 19.1 +/- 1.7 gms); type: ADME, organism-based; conditions: in vivo
In short: (§1)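 Male rats dosed orally at 1, 5, 10 or 50 mg/kg/day in 1% CMC. Average food intake in grams per rat per week measured over a 2-week period, first and second weeks reported separately. N = 8, Student's t test against the 1% CMC control.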

[4] = test system: Rattus norvegicus; experiment: Hypocholesterolemic activity in [14C]palmitic acid-treated rat assessed as decrease in 14C fatty acid incorporation into cholesterol ester fraction in liver at 10 mg/kg/day administered for 1 week by scintillation counting analysis; type: functional; parameters: scale not given: the % may be the effect or the level left
[5] = test system: Rattus norvegicus; experiment: Hypocholesterolemic activity in rat assessed as [14C]cholesterol level in urine at 10 mg/kg/day administered for 1 week measured after 22 hrs on day 7 by scintillation counting analysis (reference value: 0.14 +/- 0.06%); type: functional
In short: (§2)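 Male rats were dosed orally for 1 week (10 mg/kg/day) or with 1% CMC. On day 7 they received 5 μCi [4-14C]cholesterol orally and were killed after 22 hr. Organs were homogenized (10% in water); 0.1-cc aliquots of homogenate, urine, blood or feces were digested with Protosol. Samples were counted in toluene/Triton X-100 (2:1) scintillant with 0.4% PPO and 0.01% POPOP. Results are % of dose per tissue, N = 6.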

[6] = test system: Rattus norvegicus; experiment: Effect on body weight in rat at 10 mg/kg/day administered for 16 days measured on day 16 (reference value: 233 +/- 16 gms); type: ADME, organism-based; conditions: in vivo, 384 h
In short: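 Male Sprague-Dawley rats with chow and water ad libitum. Compound suspended in 1% CMC-water and given orally by intubation needle at 11:00 a.m., 1, 5, 10 or 50 mg/kg/day, for 16 days. Body weight (g) recorded on days 0, 7 and 16. N = 8.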

[7] = test system: Rattus norvegicus; experiment: Effect on kidney weight in rat at 10 mg/kg/day administered for 16 days measured 24 hrs after last drug dosage relative to total body weight (reference value: 0.92 to 0.96%); type: ADME, organism-based; conditions: in vivo
[8] = test system: Rattus norvegicus; experiment: Hypocholesterolemic activity in Sprague-Dawley rat assessed as serum cholesterol level at 10 mg/kg/day, po administered via intubation measured on day 16 by Liebermann-Burchard reaction (reference value: 100%); type: functional
[9] = test system: Rattus norvegicus; experiment: Hypocholesterolemic activity in rat assessed as [14C]cholesterol level in lung at 10 mg/kg/day administered for 1 week measured after 22 hrs on day 7 by scintillation counting analysis (reference value: 1.99 +/- 1.18%); type: functional; in short: as §2
[10] = test system: Rattus norvegicus; experiment: Hypocholesterolemic activity in Sprague-Dawley rat assessed as serum cholesterol level at 10 mg/kg/day, po administered via intubation measured on day 10 by Liebermann-Burchard reaction (reference value: 100%); type: functional
[11] = test system: Rattus norvegicus; experiment: Effect on vesicular gland weight in rat at 50 mg/kg/day administered for 16 days measured 24 hrs after last drug dosage relative to total body weight (reference value: 0.10 +/- 0.04%); type: ADME, organism-based; conditions: in vivo
[12] = test system: Rattus norvegicus; experiment: Effect on brain weight in rat at 50 mg/kg/day administered for 16 days measured 24 hrs after last drug dosage relative to total body weight (reference value: 0.67 +/- 0.05%); type: ADME, organism-based; conditions: in vivo
[13] = test system: Rattus norvegicus; experiment: Effect on spleen weight in rat at 50 mg/kg/day administered for 16 days measured 24 hrs after last drug dosage relative to total body weight (reference value: 0.55 +/- 0.12%); type: ADME, organism-based; conditions: in vivo
[14] = test system: Rattus norvegicus; experiment: Hypocholesterolemic activity in rat assessed as [14C]palmitic acid level in vas deferens at 10 mg/kg/day administered for 1 week measured after 22 hrs on day 7 by scintillation counting analysis (reference value: 0.23 +/- 0.05%); type: functional
In short: (§3)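 Male Sprague-Dawley rats on lab chow dosed orally once daily for 1 week at 10 mg/kg/day, suspended in 1% CMC, or given vehicle alone. On day 7, 5 μCi [1-14C]palmitic acid given orally. Killed after 22 hr; organs made into 10% water homogenates. Aliquots of 0.1 cc of homogenate, urine, blood or feces were digested and scintillation counted. Output is % of dose per tissue, N = 6.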

[15] = test system: Rattus norvegicus; experiment: Hypocholesterolemic activity in Sprague-Dawley rat assessed as serum cholesterol level at 1 mg/kg/day, po administered via intubation measured on day 16 by Liebermann-Burchard reaction (reference value: 100 +/- 8%); type: functional
[16] = test system: Rattus norvegicus; experiment: Effect on food intake in rat at 10 mg/kg/day measured during first week (reference value: 19.1 +/- 1.7 gms); type: ADME, organism-based; conditions: in vivo; in short: as §1
[17] = test system: Rattus norvegicus; experiment: Effect on liver weight in rat at 5 mg/kg/day administered for 16 days measured 24 hrs after last drug dosage relative to total body weight (reference value: 4.22 +/- 0.29%); type: ADME, organism-based; conditions: in vivo
[18] = test system: Rattus norvegicus; experiment: Hypocholesterolemic activity in Sprague-Dawley rat assessed as serum cholesterol level at 1 mg/kg/day, po administered via intubation measured on day 4 by Liebermann-Burchard reaction (reference value: 100 +/- 7%); type: functional
[19] = test system: Rattus norvegicus; experiment: Effect on kidney weight in rat at 50 mg/kg/day administered for 16 days measured 24 hrs after last drug dosage relative to total body weight (reference value: 0.92 +/- 0.04%); type: ADME, organism-based; conditions: in vivo
[20] = test system: Rattus norvegicus; experiment: Hypocholesterolemic activity in Sprague-Dawley rat assessed as serum cholesterol level at 10 mg/kg/day, po administered via intubation measured on day 4 by Liebermann-Burchard reaction (reference value: 100%); type: functional
[21] = test system: Rattus norvegicus; experiment: Effect on vas deferens and epididymis weight in rat at 1 mg/kg/day administered for 16 days measured 24 hrs after last drug dosage relative to total body weight (reference value: 0.22 +/- 0.04%); type: ADME, organism-based; conditions: in vivo
[22] = test system: Rattus norvegicus; experiment: Effect on liver weight in rat at 50 mg/kg/day administered for 16 days measured 24 hrs after last drug dosage relative to total body weight (reference value: 4.22 +/- 0.29%); type: ADME, organism-based; conditions: in vivo
[23] = test system: Rattus norvegicus; experiment: Effect on vas deferens and epididymis weight in rat at 10 mg/kg/day administered for 16 days measured 24 hrs after last drug dosage relative to total body weight (reference value: 0.22 to 0.24%); type: ADME, organism-based; conditions: in vivo
[24] = test system: Rattus norvegicus; experiment: Effect on vesicular gland weight in rat at 5 mg/kg/day administered for 16 days measured 24 hrs after last drug dosage relative to total body weight (reference value: 0.10 +/- 0.04%); type: ADME, organism-based; conditions: in vivo
[25] = test system: Rattus norvegicus; experiment: Hypocholesterolemic activity in rat assessed as [14C]cholesterol level in feces at 10 mg/kg/day administered for 1 week measured after 22 hrs on day 7 by scintillation counting analysis (reference value: 15.50 +/- 5.24%); type: functional; in short: as §2
[26] = test system: Rattus norvegicus; experiment: Effect on food intake in rat at 50 mg/kg/day measured during second week (reference value: 23.4 +/- 1.8 gms); type: ADME, organism-based; conditions: in vivo; in short: as §1
[27] = test system: Rattus norvegicus; experiment: Hypocholesterolemic activity in rat assessed as [14C]palmitic acid level in lung at 10 mg/kg/day administered for 1 week measured after 22 hrs on day 7 by scintillation counting analysis (reference value: 0.53 +/- 0.15%); type: functional; in short: as §3
[28] = test system: Rattus norvegicus; experiment: Effect on vesicular gland weight in rat at 10 mg/kg/day administered for 16 days measured 24 hrs after last drug dosage relative to total body weight (reference value: 0.10 to 0.11%); type: ADME, organism-based; conditions: in vivo

Q: Which results are given for `Cc1ccc(OCC(=O)COc2ccc(C)cc2)cc1`?
A: Activity [1]: 0.4%; Activity [2]: 0.6%; Activity [3]: 18.8 g; Activity [4]: 46%; Activity [5]: 0.94%; Activity [6]: 234 g; Activity [7]: 0.93%; Activity [8]: 58%; Activity [9]: 2.45%; Activity [10]: 50%; Activity [11]: 0.15%; Activity [12]: 0.83%; Activity [13]: 0.4%; Activity [14]: 0.5%; Activity [15]: 46%; Activity [16]: 18.2 g; Activity [17]: 4.31%; Activity [18]: 75%; Activity [19]: 0.88%; Activity [20]: 77%; Activity [21]: 0.23%; Activity [22]: 4.57%; Activity [23]: 0.24%; Activity [24]: 0.13%; Activity [25]: 22.1%; Activity [26]: 28.2 g; Activity [27]: 0.5%; Activity [28]: 0.11%

Reference: ChEMBL document CHEMBL3272327, “Hypocholesterolemic activity of 1,3-bis(substituted phenoxy)-2-propanones” (J Med Chem, 1976)
